Experimental data from ChEMBL document CHEMBL1122426, “Radioiodine-labeled N,N-dimethyl-N'-(2-hydroxy-3-alkyl-5-iodobenzyl)-1,3-propanediamines for brain perfusion imaging” (J Med Chem, 1983).

Assays:
Rattus norvegicus [1] = experiment: Biodistribution of I-125 labeled compound in rat blood, 1 hr after intravenous injection. value expressed in average % dose per organ; value may range from 1.13 to 1.60; assay type: ADME, organism-based; conditions: in vivo
Rattus norvegicus [2] = experiment: Biodistribution of I-125 labeled compound in rat blood, 2 min after intravenous injection. value expressed in average % dose per organ; value may range from 4.84 to 5.25; assay type: ADME, organism-based; conditions: in vivo
Rattus norvegicus [3] = experiment: Biodistribution of I-125 labeled compound in rat brain to blood ratio, 2 m in after intravenous injection. value expressed in % dose per gram ratio; assay type: ADME, organism-based
Procedure, shortened: (§1)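 Rats given I-125 diamine iv; tissue activity at 2 min or 1 h compared with diluted injected-dose aliquots. % dose per gram approximated as % dose per organ divided by mean organ weight (brain 1.65 g; blood 18 g). Ratio taken from the per-gram values.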

Rattus norvegicus [4] = experiment: Biodistribution of I-125 labeled compound in rat heart, 2 min after intravenous injection. value expressed in average % dose per organ; value may range from 1.95 to 2.54; assay type: ADME, organism-based; conditions: in vivo
Rattus norvegicus [5] = experiment: Biodistribution of I-125 labeled compound in rat liver, 1 hr after intravenous injection. value expressed in average % dose per organ; value may range from 8.10 to 10.6; assay type: ADME, organism-based; conditions: in vivo
Rattus norvegicus [6] = experiment: Biodistribution of I-125 labeled compound in rat brain, 1 hr after intravenous injection. value expressed in average % dose per organ; value may range from 1.39 to 1.47; assay type: ADME, organism-based; conditions: in vivo
Rattus norvegicus [7] = experiment: Biodistribution of I-125 labeled compound in rat liver, 2 min after intravenous injection. value expressed in average % dose per organ; value may range from 8.10 to 8.95; assay type: ADME, organism-based; conditions: in vivo
Rattus norvegicus [8] = experiment: Biodistribution of I-125 labeled compound in rat thyroid, 1 hr after intravenous injection. value expressed in average % dose per organ; value may range from 0.18 to 0.25; assay type: ADME, organism-based, Thyroid gland; conditions: in vivo
Rattus norvegicus [9] = experiment: Biodistribution of I-125 labeled compound in rat thyroid, 2 min after intravenous injection. value expressed in average % dose per organ; value may range from 0.13 to 0.20; assay type: ADME, organism-based, Thyroid gland; conditions: in vivo
Rattus norvegicus [10] = experiment: Biodistribution of I-125 labeled compound in rat brain, 2 min after intravenous injection. value expressed in average % dose per organ; value may range from 1.28 to 1.56; assay type: ADME, organism-based; conditions: in vivo
Rattus norvegicus [11] = experiment: Biodistribution of I-125 labeled compound in rat heart, 1 hr after intravenous injection. value expressed in average % dose per organ; value may range from 1.54 to 1.76; assay type: ADME, organism-based; conditions: in vivo
Rattus norvegicus [12] = species on record: Rattus norvegicus; experiment: Distribution coefficient at pH 7.0 in rat; assay type: ADME, organism-based
Procedure, shortened: (§2)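 Octanol/buffer partition: I-125 labeled diamine mixed with 3 g each of 1-octanol and 0.1 M phosphate buffer at pH 7.0 or 7.4, vortexed 3× 1 min, centrifuged 5 min. Two 0.5 g samples of each layer counted. Value is cpm/g octanol over cpm/g buffer, usually repeated three times.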

Rattus norvegicus [13] = species on record: Rattus norvegicus; experiment: Distribution coefficient at pH 7.4 in rat; assay type: ADME, organism-based; procedure, shortened: as §2
Rattus norvegicus [14] = experiment: Biodistribution of I-125 labeled compound in rat muscle, 2 min after intravenous injection. value expressed in average % dose per organ; value may range from 7.52 to 9.77; assay type: ADME, organism-based, Muscle tissue; conditions: in vivo
[15] = The protein binding ability of compound was expressed in Percent free; assay type: ADME; conditions: read-out: % free
Procedure, shortened: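 Binding to pooled human serum was measured by equilibrium dialysis. 0.4 mL serum and 0.4 mL 0.15 M phosphate buffer, pH 7.4, were separated by a membrane, and 0.025 μCi radiolabeled diamine was added on the buffer side. Cells were rotated at 37 °C for 18 h, and aliquots from both sides were weighed and counted. % free = buffer/serum radioactivity concentration ratio × 100. The membrane was also counted.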

Rattus norvegicus [16] = experiment: Biodistribution of I-125 labeled compound in rat lungs, 1 hr after intravenous injection. value expressed in average % dose per organ; value may range from 14.0 to 17.9; assay type: ADME, organism-based, Lung; conditions: in vivo
Rattus norvegicus [17] = experiment: Biodistribution of I-125 labeled compound in rat muscle, 1 hr after intravenous injection. value expressed in average % dose per organ; value may range from 11.9 to 16.0; assay type: ADME, organism-based, Muscle tissue; conditions: in vivo
Rattus norvegicus [18] = experiment: Biodistribution of I-125 labeled compound in rat lungs, 2 min after intravenous injection. value expressed in average % dose per organ; value may range from 36.9 to 42.9; assay type: ADME, organism-based, Lung; conditions: in vivo
Rattus norvegicus [19] = experiment: Biodistribution of I-125 labeled compound in rat brain to blood ratio, 1 hr after intravenous injection. value expressed in % dose per gram ratio; assay type: ADME, organism-based; procedure, shortened: as §1
Rattus norvegicus [20] = experiment: Biodistribution of I-125 labeled compound in rat blood, 1 hr after intravenous injection. value expressed in average % dose per organ; assay type: ADME, organism-based; conditions: in vivo
Rattus norvegicus [21] = experiment: Biodistribution of I-125 labeled compound in rat blood, 2 min after intravenous injection. value expressed in average % dose per organ; assay type: ADME, organism-based; conditions: in vivo
Rattus norvegicus [22] = experiment: Biodistribution of I-125 labeled compound in rat brain, 1 hr after intravenous injection. value expressed in average % dose per organ; assay type: ADME, organism-based; conditions: in vivo
Rattus norvegicus [23] = experiment: Biodistribution of I-125 labeled compound in rat brain to blood ratio, 2 min after intravenous injection. value expressed in % dose per gram ratio; assay type: ADME, organism-based; procedure, shortened: as §1
Rattus norvegicus [24] = experiment: Biodistribution of I-125 labeled compound in rat liver, 1 hr after intravenous injection. value expressed in average % dose per organ; assay type: ADME, organism-based; conditions: in vivo
Rattus norvegicus [25] = experiment: Biodistribution of I-125 labeled compound in rat liver, 2 min after intravenous injection. value expressed in average % dose per organ; assay type: ADME, organism-based; conditions: in vivo
Rattus norvegicus [26] = experiment: Biodistribution of I-125 labeled compound in rat lungs, 1 hr after intravenous injection. value expressed in average % dose per organ; assay type: ADME, organism-based, Lung; conditions: in vivo
Rattus norvegicus [27] = experiment: Biodistribution of I-125 labeled compound in rat thyroid, 2 min after intravenous injection. value expressed in average % dose per organ; assay type: ADME, organism-based, Thyroid gland; conditions: in vivo
Rattus norvegicus [28] = experiment: Biodistribution of I-125 labeled compound in rat brain, 2 min after intravenous injection. value expressed in average % dose per organ; assay type: ADME, organism-based; conditions: in vivo
Rattus norvegicus [29] = experiment: Biodistribution of I-125 labeled compound in rat heart, 1 hr after intravenous injection. value expressed in average % dose per organ; assay type: ADME, organism-based; conditions: in vivo
Rattus norvegicus [30] = experiment: Biodistribution of I-125 labeled compound in rat thyroid, 1 hr after intravenous injection. value expressed in average % dose per organ; assay type: ADME, organism-based, Thyroid gland; conditions: in vivo
Rattus norvegicus [31] = experiment: Biodistribution of I-125 labeled compound in rat lungs, 2 min after intravenous injection. value expressed in average % dose per organ; assay type: ADME, organism-based, Lung; conditions: in vivo
Rattus norvegicus [32] = experiment: Biodistribution of I-125 labeled compound in rat muscle, 1 hr after intravenous injection. value expressed in average % dose per organ; assay type: ADME, organism-based, Muscle tissue; conditions: in vivo
Rattus norvegicus [33] = experiment: Biodistribution of I-125 labeled compound in rat muscle, 2 min after intravenous injection. value expressed in average % dose per organ; assay type: ADME, organism-based, Muscle tissue; conditions: in vivo
Rattus norvegicus [34] = experiment: Biodistribution of I-125 labeled compound in rat heart, 2 min after intravenous injection. value expressed in average % dose per organ; assay type: ADME, organism-based; conditions: in vivo

CCC(C)c1cc(I)cc(CNCCCN(C)C)c1O (stereo not drawn)
Average dose per organ (Rattus norvegicus [1]): 1.33%
Average dose per organ (Rattus norvegicus [2]): 5.05%
Ratio (Rattus norvegicus [3]): 2.96%
Average dose per organ (Rattus norvegicus [4]): 2.15%
Average dose per organ (Rattus norvegicus [5]): 9.74%
Average dose per organ (Rattus norvegicus [6]): 1.43%
Average dose per organ (Rattus norvegicus [7]): 8.65%
Average dose per organ (Rattus norvegicus [8]): 0.22%
Average dose per organ (Rattus norvegicus [9]): 0.16%
Average dose per organ (Rattus norvegicus [10]): 1.39%
Average dose per organ (Rattus norvegicus [11]): 1.68%
Distribution coefficient (Rattus norvegicus [12]): 77.4
Distribution coefficient (Rattus norvegicus [13]): 389
Average dose per organ (Rattus norvegicus [14]): 8.38%
fraction unbound [15]: 0.0762
Average dose per organ (Rattus norvegicus [16]): 15.8%
Average dose per organ (Rattus norvegicus [17]): 13.3%
Average dose per organ (Rattus norvegicus [18]): 39.8%
Ratio (Rattus norvegicus [19]): 11.5%

CN(C)CCCNCc1cc(I)cc(C(C)(C)C)c1O
Average dose per organ (Rattus norvegicus [20]): 2.79%
Average dose per organ (Rattus norvegicus [21]): 4.16%
Average dose per organ (Rattus norvegicus [22]): 1.67%
Ratio (Rattus norvegicus [23]): 4.31%
Average dose per organ (Rattus norvegicus [24]): 7.38%
Average dose per organ (Rattus norvegicus [25]): 11.7%
Average dose per organ (Rattus norvegicus [26]): 15.4%
Average dose per organ (Rattus norvegicus [27]): 0.17%
Average dose per organ (Rattus norvegicus [28]): 1.67%
Average dose per organ (Rattus norvegicus [29]): 1.33%
Distribution coefficient (Rattus norvegicus [12]): 522
Distribution coefficient (Rattus norvegicus [13]): 1390
Average dose per organ (Rattus norvegicus [30]): 0.2%
fraction unbound [15]: 0.0607
Average dose per organ (Rattus norvegicus [31]): 28.2%
Average dose per organ (Rattus norvegicus [32]): 14.1%
Average dose per organ (Rattus norvegicus [33]): 6.44%
Average dose per organ (Rattus norvegicus [34]): 3.16%
Ratio (Rattus norvegicus [19]): 6.43%
